# Data: publication PMC9790683 (Birth Defects Research, 2022)
# “And” between values parts separate entries of the source, which are not always exact repeats. Equal values may be shown once. Read-outs that look alike come from different tables or passages of the source.
# Tests used:
# rat dams and fetuses = settings: cited from earlier work; for Developmental toxicity LEL: rat, oral repeat dosing, maternal and fetal LELs combined, ref Table 2 sources
# [1] = IVIVE, rat EAD with httk.PBTK model; settings: oral; for EAD using Httk.PBTK model, using nominal dTP Conc.: Cmax = dTP; for EAD using Httk.PBTK model, using free medium Conc.: Cmax = free medium dTP
# In short: (§1)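 Reverse dosimetry used the generic PBTK model from httk R package v1.8.1: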
# [2] = tested on: human iPS cells (HYR0103, ATCC ACS‐1007); assay: devTOX quickPredict; type: cell-based; settings: threshold 0.85, 48 hours; for TP: cell viability; for dTP: o/c ratio
# In short: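 Human iPS cells exposed across a concentration range. Ornithine and cystine abundance measured, and ornithine/cystine ratio calculated at each concentration. dTP is the concentration, interpolated from the ratio response curve, where the ratio drops below a predefined developmental-toxicity threshold set from pharmaceuticals of known human teratogenicity. TP is the concentration where viability falls below the same threshold. Nominal values converted to free-medium concentration by mass-balance model.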
# [3] = IVIVE, rat EAD with one‐compartment PPK model; settings: oral; for EAD using PPK model, using nominal dTP Conc.: Css = dTP; for EAD using PPK model, using free medium Conc.: Css = free medium dTP
# In short: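 Rat one-compartment population PK model assuming 100% absorption. Total clearance was hepatic plus renal (passive glomerular filtration), with inputs of plasma unbound fraction and hepatocyte Clint (predicted or experimental). Monte Carlo simulation of 10,000 individuals gave the upper 95th percentile steady-state plasma concentration. EAD was the dose giving total Css equal to the nominal dTP or Armitage-model free medium concentration.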
# [4] = IVIVE, human EAD with httk.PBTK model; settings: oral
# In short: as §1
# [5] = IVIVE, human EAD with GastroPlus pregnancy PBPK model; settings: for EAD, GP.pregancy model, Maternal plasma Cmax, free medium concentration / EAD, GP.pregancy model, Maternal plasma Cmax, nominal dTP: human pregnancy, 12 weeks gestation
# [6] = cited from earlier work; for Range of all human OEDs reported: across all in vitro assays (OEDall); for Range of all human OEDs reported / Range of human OEDs estimated from most sensitive endpoints: ref OECD, 2020; for Range of human OEDs estimated from most sensitive endpoints: most sensitive endpoint in each in vitro model (OEDnarrow)
# [7] = EAD by linear extrapolation of clinical dose‐Cmax data; settings: human, linear extrapolation of clinical dose‐Cmax data from PharmaPendium
# In short: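 Clinical dose–plasma Cmax data for the reference teratogen were taken from PharmaPendium. Dose giving Cmax equal to the in vitro dTP concentration was found by linear extrapolation. dTP is the interpolated concentration where the ornithine/cystine ratio curve in the human iPS cell devTOX qP assay falls below the predefined threshold.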
# [8] = Sprague–Dawley, corn oil gavage, GD 6–15, ref Narotsky et al., 1994
# [9] = from CALUX Min EC10 cell-total, ref OECD 2020
# [10] = from UKN1 HDAC inhibition EC10, ref OECD 2020
# [11] = from ZET pericardial and/or yolk oedema Total embryo EC10, ref OECD 2020
# [12] = from mEST HDAC inhibition, day 10 EC10, ref OECD 2020
# [13] = Wistar, drinking water, GD 6–19, ref Pennanen et al. (1992)
Compound,Developmental toxicity LEL (rat dams and fetuses),"EAD using Httk.PBTK model, using nominal dTP Conc. [1]","EAD using Httk.PBTK model, using free medium Conc. [1]",TP [2],dTP [2],"EAD using PPK model, using nominal dTP Conc. [3]","EAD using PPK model, using free medium Conc. [3]","EAD, Httk.PBTK model, free medium concentration [4]","EAD, Httk.PBTK model, nominal dTP [4]","EAD, GP.pregancy model, Maternal plasma Cmax, free medium concentration [5]","EAD, GP.pregancy model, Maternal plasma Cmax, nominal dTP [5]",Range of all human OEDs reported [6],"Human OED_max fu model [6, 9]","Human OED_max fu model [6, 10]","Human OED_max fu model [6, 11]","Human OED_max fu model [6, 12]",Range of human OEDs estimated from most sensitive endpoints [6],further results
"C=CCCC(=O)O [PA, 4‐Pentenoic acid]",50 to 75 mg/kg/day,147.7 mg/kg/day,145.2 mg/kg/day,719 µM,913 µM,947.1 mg/kg/day,931.1 mg/kg/day,,,,,,,,,,,LEL: Fetal toxicity (rat dams and fetuses; [8]): 50 mg/kg/day
"CCCCCC(=O)O [HA, Hexanoic acid]",,652.7 mg/kg/day,515.6 mg/kg/day,"1,022 μM",838 µM,"2,921.8 mg/kg/day","2,308.2 mg/kg/day",,,,,,,,,,,
"C=CCC(CCC)C(=O)O (stereo not shown) [4‐ene‐VPA, 2‐Propyl‐4‐pentenoic acid]",,77.1 mg/kg/day,61.7 mg/kg/day,636 µM,611 µM,119.6 mg/kg/day,95.7 mg/kg/day,,,,,,,,,,,
"CCCCC(C)C(=O)O (stereo not shown) [MHA, 2‐Methylhexanoic acid]",,331.4 mg/kg/day,205.5 mg/kg/day,"1,631 μM",976 µM,924.3 mg/kg/day,573.1 mg/kg/day,176.0 mg/kg/day,285.5 mg/kg/day,36.5 mg/kg/day,59.12 mg/kg/day,2.3–928.4,2.3 mg/kg,254.8 mg/kg,55.1 mg/kg,286.3 mg/kg,2.3–286.3,
"CCCCCC(CCC)C(=O)O (stereo not shown) [PHA, 2‐Propylheptanoic acid]",,39.5 mg/kg/day,9.1 mg/kg/day,425 µM,546 µM,27.5 mg/kg/day,6.3 mg/kg/day,,,,,,,,,,,
"CCCC(C)C(=O)O (stereo not shown) [MPA, 2‐Methylpentanoic acid]",188 mg/kg/day,574.2 mg/kg/day,467.4 mg/kg/day,,"1,248 μM","2,957.1 mg/kg/day","2,407.2 mg/kg/day",440.6 mg/kg/day,541.2 mg/kg/day,135.8 mg/kg/day,166.9 mg/kg/day,"35.2–1,353.3",37.3 mg/kg,186.6 mg/kg,84.5 mg/kg,261.1 mg/kg,37.3–261.1,LEL: Maternal toxicity (rat dams and fetuses; [8]): 188 mg/kg/day
"CCC(CC)C(=O)O [EBA, 2‐Ethylbutyric acid]",150 mg/kg/day,517.4 mg/kg/day,431.8 mg/kg/day,,"1,071 μM","2,708.3 mg/kg/day","2,260.4 mg/kg/day",404.5 mg/kg/day,484.7 mg/kg/day,127.8 mg/kg/day,153.2 mg/kg/day,34.4–826.6,35.8 mg/kg,161.4 mg/kg,53.3 mg/kg,357.8 mg/kg,35.8–357.8,
"CCCCC(CC)C(=O)O (stereo not shown) [EHA, 2‐Ethylhexanoic acid]",100 to 600 mg/kg/day,77.3 mg/kg/day,36.9 mg/kg/day,390 µM,399 µM,95.3 mg/kg/day,45.5 mg/kg/day,22.4 mg/kg/day,47.0 mg/kg/day,6.7 mg/kg/day,14.1 mg/kg/day,0.74–901.3,,,,,,LEL: Fetal toxicity (rat dams and fetuses; [13]): 100 mg/kg/day; LEL: Maternal toxicity (rat dams and fetuses; [13]): 600 mg/kg/day; Human OED_max fu model ([6]; human): 4.8 mg/kg
"CCCC(C)(C)C(=O)O [DMPA, 2,2‐Dimethylpentanoic acid]",,388.3 mg/kg/day,209.7 mg/kg/day,"1,745 μM",784 µM,936.6 mg/kg/day,505.8 mg/kg/day,,,,,,,,,,,
"CCCC(CCC)C(=O)O [VPA, Valproic acid, reference compound]",200 mg/kg/day and 200 to 400 mg/kg/day,13.5 mg/kg/day,5.8 mg/kg/day,318 µM,236 µM,33.3 mg/kg/day,14.3 mg/kg/day,4.5 mg/kg/day,10.4 mg/kg/day,2.7 mg/kg/day,6.4 mg/kg/day,0.11–51.9,3.2 mg/kg,3 mg/kg,2.8 mg/kg,2 mg/kg,0.11–3.2,"LEL: Fetal toxicity (rat dams and fetuses; Sprague–Dawley, GD 8–17, dose range 0–800, ref Binkerd et al., 1988): 200 mg/kg/day; LEL: Fetal toxicity (rat dams and fetuses; [8]): 200 mg/kg/day; LEL: Maternal toxicity (rat dams and fetuses; [8]): 400 mg/kg/day; EAD based on Clinical PK data [7]: 4.6 mg/kg/day; range of EADs derived from the in vitro dTP concentration ([5]; human, across all models, nominal and free): 2.7 to 24.4 mg/kg/day"
